{"data": "Published values from different studies", "target": "MAP/microtubule affinity-regulating kinase 3 (MARK3, Homo sapiens, UniProt P27448)", "note": "Compare with care: the assays were run in different laboratories."}
{"SMILES": "Cc1nn(CC(F)(F)F)cc1Nc1ncc(C2CC2)c(NCCCNC(=O)C2CCC2)n1", "read-out": "enzyme activity", "mode": "inhibitor", "technique": "radiometric", "concentration": "1 µM", "measurement": "remaining activity", "result": "96%"}
{"SMILES": "CCCCNc1ncc2c(-c3ccc(F)cc3)nn(C[C@H]3CC[C@H](N)CC3)c2n1", "read-out": "target engagement in cells", "mode": "inhibitor", "technique": "chemoproteomics", "concentration": "20 mM", "measurement": "inhibition", "result": "33.9%"}
{"SMILES": "C[C@@H]1CN(c2cc(-c3n[nH]c4ccc(OC5(C)CC5)cc34)ncn2)C[C@H](C)O1", "read-out": "cell-free assay", "technique": "competition with immobilised ligand", "concentration": "0.1 µM", "measurement": "remaining binding", "result": "73%"}
{"SMILES": "Oc1ccc(-c2nc(-c3ccncc3)c(-c3ccc(F)cc3)[nH]2)cc1", "read-out": "cell-free assay", "concentration": "0.5 µM", "measurement": "remaining signal", "result": "105%"}
{"SMILES": "c1cc(CN2CCOCC2)cc(Nc2ncc(C3CC3)c(NCCc3c[nH]cn3)n2)c1", "read-out": "enzyme activity", "mode": "inhibitor", "technique": "radiometric", "concentration": "1 µM", "measurement": "remaining activity", "result": "0%"}
{"SMILES": "CN(C)CC#Cc1ccc(OCCCc2sc(N3CCc4cccc(C(=O)Nc5nc6ccccc6s5)c4C3)nc2C(=O)O)c(F)c1", "read-out": "cell-free assay", "technique": "competition with immobilised ligand", "concentration": "1 µM", "measurement": "remaining binding", "result": "38%"}
{"SMILES": "O=C(NCCCNc1ccnc(Nc2cccc(NC(=O)N3CCCC3)c2)n1)C1CCC1", "read-out": "enzyme activity", "mode": "inhibitor", "technique": "radiometric", "concentration": "1 µM", "measurement": "remaining activity", "result": "92%"}
{"SMILES": "Cc1cc(C)c(-n2ccn3nc(-c4cccnc4)cc23)cc1NC(=O)c1cc(C#N)cc(S(F)(F)(F)(F)F)c1", "read-out": "cell-free assay", "technique": "competition with immobilised ligand", "concentration": "0.1 µM", "measurement": "remaining binding", "result": "85.1%"}
{"SMILES": "O=C(Nc1cccc(Nc2ncc(Br)c(NCCc3cnc[nH]3)n2)c1)N1CCCC1", "read-out": "enzyme activity", "mode": "inhibitor", "technique": "radiometric", "concentration": "1 µM", "measurement": "remaining activity", "result": "-1%"}
{"SMILES": "O=C(Nc1cnc(Oc2ccc(F)cc2)nc1)N1CCc2ncccc2[C@@H]1c1ccc(F)cc1", "read-out": "cell-free assay", "technique": "competition with immobilised ligand", "concentration": "1 µM", "measurement": "remaining binding", "result": "100%"}
{"SMILES": "FC(F)(F)Oc1cccc(-c2cnc3ccc(-c4ccncc4)nn23)c1", "read-out": "enzyme activity", "mode": "inhibitor", "technique": "radiometric", "concentration": "1 µM", "measurement": "activity vs control", "result": "91%"}
{"SMILES": "CNc1cc(Oc2cc(C(=O)Nc3cc(N4CCN(C)CC4)cc(C(F)(F)F)c3)ccc2C)ncn1", "read-out": "target engagement in cells", "mode": "inhibitor", "technique": "chemoproteomics", "cells": "Huh-7", "concentration": "1 µM", "measurement": "inhibition", "result": "-18.5%"}
{"SMILES": "CN(C)c1ncnc(-c2ccc3nc(Nc4cc(CN5CCN(C(=O)CC(F)(F)F)CC5)ccn4)[nH]c3c2)c1Cl", "read-out": "cell-free assay", "technique": "competition with immobilised ligand", "concentration": "1 µM", "measurement": "remaining binding", "result": "100%"}
{"SMILES": "CN1CC(Oc2cnc(C#N)cc2-c2ccn3nc(NC(=O)C4CC4)cc3c2)C1", "read-out": "enzyme activity", "mode": "inhibitor", "concentration": "1 µM", "measurement": "inhibition", "result": "17%"}
{"SMILES": "O=C1NC(=O)c2cc(Nc3ccc(F)cc3)c(Nc3ccc(F)cc3)cc21", "read-out": "cell-free assay", "concentration": "0.5 µM", "measurement": "remaining signal", "result": "90.8%"}
{"SMILES": "Cc1nn(CC(F)(F)F)cc1Nc1ncc(C2CC2)c(NCc2ccc(S(N)(=O)=O)cc2)n1", "read-out": "enzyme activity", "mode": "inhibitor", "technique": "radiometric", "concentration": "1 µM", "measurement": "remaining activity", "result": "111%"}
{"SMILES": "COc1cc(/C=C/C(=O)CC(=O)/C=C/c2ccc(O)c(OC)c2)ccc1O", "read-out": "enzyme activity", "mode": "inhibitor", "concentration": "1 µM", "measurement": "activity vs control", "result": "90%"}
{"SMILES": "Nc1c(C(=O)NCc2ccc(C(=O)NCCCC3CCCCC3)cc2)cnn1-c1ccccc1", "read-out": "cell-free assay", "technique": "competition with immobilised ligand", "concentration": "0.1 µM", "measurement": "remaining binding", "result": "78%"}
{"SMILES": "CN1CCc2cc(Nc3ncc(C4CC4)c(NCCCNC(=O)C4CCC4)n3)ccc2C1", "read-out": "enzyme activity", "mode": "inhibitor", "technique": "radiometric", "concentration": "1 µM", "measurement": "remaining activity", "result": "-4%"}
{"SMILES": "O=C(Nc1cnn(-c2csc(C(=O)NC3COC3)c2)c1)Nc1ccccc1Cl", "read-out": "enzyme activity", "mode": "inhibitor", "concentration": "5 µM", "measurement": "remaining activity", "result": "98.2%"}
{"SMILES": "CNc1cccc2cc(C(=O)Nc3ccc(C(=O)O)cc3)c(=O)[nH]c12", "read-out": "enzyme activity", "mode": "inhibitor", "concentration": "10 µM", "measurement": "inhibition", "result": "-10%"}
{"SMILES": "COc1cc2ncnc(Nc3ccc(Oc4ccccc4)cc3C)c2cc1OC", "read-out": "enzyme activity", "mode": "inhibitor", "concentration": "1 µM", "measurement": "inhibition", "result": "8%"}
{"SMILES": "CS(=O)(=O)CCNCc1ccc(-c2ccc3ncnc(Nc4ccc(OCc5cccc(F)c5)c(Cl)c4)c3c2)o1", "read-out": "cell-free assay", "concentration": "0.5 µM", "measurement": "remaining signal", "result": "95.9%"}
{"SMILES": "O=C(NCCCNc1nc(Nc2cccc(NC(=O)N3CCCC3)c2)ncc1I)c1cccs1", "read-out": "enzyme activity", "mode": "inhibitor", "technique": "radiometric", "concentration": "1 µM", "measurement": "remaining activity", "result": "-4%"}
{"SMILES": "CC(=O)N1CCC(c2ccc(C(=O)NC(=N)N)cc2C(F)(F)F)CC1", "read-out": "cell-free assay", "technique": "competition with immobilised ligand", "concentration": "1 µM", "measurement": "remaining binding", "result": "88%"}
{"SMILES": "CS(=O)(=O)Nc1cccc(-c2csc(NC(=O)CSc3nc4nccnc4c(=O)n3CCc3ccccc3)n2)c1", "read-out": "enzyme activity", "mode": "inhibitor", "concentration": "10 µM", "measurement": "inhibition", "result": "1%"}
{"SMILES": "Cc1nn(CC(F)(F)F)cc1Nc1nccc(NCCCNC(=O)C2CCC2)n1", "read-out": "enzyme activity", "mode": "inhibitor", "technique": "radiometric", "concentration": "1 µM", "measurement": "remaining activity", "result": "126%"}
{"SMILES": "Nc1nc(Nc2ccccc2)sc1C(=O)c1c(F)cccc1F", "read-out": "enzyme activity", "mode": "inhibitor", "concentration": "10 µM", "measurement": "remaining activity", "result": "25%"}
{"SMILES": "Cn1nc(C(F)(F)F)cc1-c1cnc(N2CCc3cc(S(=O)(=O)Nc4c(F)cc(Cl)cc4F)cc(N4CCCC4=O)c32)nc1", "read-out": "binding", "technique": "competition with immobilised ligand", "concentration": "1 µM", "measurement": "remaining binding", "result": "12%"}
{"SMILES": "COc1cc(Nc2cnc(C#N)c(O[C@H](C)CN(C)C)n2)ncc1-c1cnn(C)c1", "read-out": "enzyme activity", "mode": "inhibitor", "technique": "radiometric", "concentration": "10 µM", "measurement": "remaining activity", "result": "69%"}
